Assay results published in ChEMBL document CHEMBL4622923, “Discovery of 4-Phenylpiperidine-2-Carboxamide Analogues as Serotonin 5-HT2C Receptor-Positive Allosteric Modulators with Enhanced Drug-like Properties” (J Med Chem, 2020).
Calls of active or inactive are those of the source.

Key:
[1] = system: Rattus norvegicus; test: Neurobiological activity in Sprague-Dawley rat assessed as increase in number of rat choosing drug associated lever at 0.5 mg/kg, ip treated 15 mins prior to test by drug discrimination test relative to control; format: functional
Method in brief: (§1)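 Male Sprague-Dawley rats (n = 13, 300–325 g) held at 80–90% free-feeding weight by water restriction. Trained to discriminate WAY163909 0.75 mg/kg ip from saline, 1 mL/kg, 15 min pretreatment. Two-lever, water-reinforced, FR20, 15 min sessions. Criterion ≥80% correct responding for 10 sessions. Test doses given ip 15 min pretest. Read-out: percentage of rats choosing the drug lever.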

[2] = system: Rattus norvegicus; test: Neurobiological activity in ip dosed Sprague-Dawley rat assessed as increase in number of rat choosing drug associated lever treated 15 mins prior to test by drug discrimination test; format: functional
[3] = system: Rattus norvegicus; test: Neurobiological activity in Sprague-Dawley rat assessed as increase in number of rat choosing drug associated lever at 1 mg/kg, ip treated 15 mins prior to test by drug discrimination test relative to control; format: functional; method in brief: as §1
[4] = system: Rattus norvegicus; test: Neurobiological activity in Sprague-Dawley rat assessed as increase in number of rat choosing drug associated lever at 0.75 mg/kg, ip treated 15 mins prior to test by drug discrimination test relative to control; format: functional; method in brief: as §1
[5] = system: Rattus norvegicus; test: Neurobiological activity in Sprague-Dawley rat assessed as increase in number of rat choosing drug associated lever at 0.25 to 0.625 mg/kg, ip treated 15 mins prior to test by drug discrimination test; format: functional, organism-based
Method in brief: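 Male Sprague-Dawley rats (n=13), water-restricted to 80-90% free-feeding weight, trained in a two-lever water-reinforced task (FR 20) to discriminate 0.75 mg/kg WAY163909 ip from saline (1 mL/kg). Test drug given ip 15 min before the 15-min session. Read-out is the percentage of rats choosing the drug lever. ED50 is taken from log-probit analysis.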

[6] = system: Rattus norvegicus; test: Neurobiological activity in Sprague-Dawley rat assessed as increase in number of rat choosing drug associated lever at 0.625 mg/kg, ip treated 15 mins prior to test by drug discrimination test relative to control; format: functional; method in brief: as §1
[7] = target: T1, 5-hydroxytryptamine receptor 2C (Homo sapiens) (UniProt P28335); test: Positive allosteric modulation of human 5HT2CR expressed in CHO cells assessed as increase in 5-HT induced intracellular calcium release at 1 nM preincubated for 15 mins followed by 5-HT addition and measured at 1 secs interval for 360 secs by calcium 4 dye based FLIPR assay relative to 5-HT; format: functional, cell-based
T1 sequence (whole entry): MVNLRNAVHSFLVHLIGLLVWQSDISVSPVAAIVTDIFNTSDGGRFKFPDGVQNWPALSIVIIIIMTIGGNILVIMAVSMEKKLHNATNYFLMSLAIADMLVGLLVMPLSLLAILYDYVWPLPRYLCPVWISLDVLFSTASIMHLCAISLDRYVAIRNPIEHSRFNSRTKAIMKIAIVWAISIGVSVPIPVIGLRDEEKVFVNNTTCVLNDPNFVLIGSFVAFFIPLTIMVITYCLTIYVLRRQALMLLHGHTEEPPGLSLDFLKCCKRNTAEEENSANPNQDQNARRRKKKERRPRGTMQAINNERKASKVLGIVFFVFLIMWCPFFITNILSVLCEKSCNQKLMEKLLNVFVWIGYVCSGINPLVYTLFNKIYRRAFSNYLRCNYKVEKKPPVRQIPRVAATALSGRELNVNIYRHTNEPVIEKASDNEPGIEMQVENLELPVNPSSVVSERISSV
Method in brief: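 CHO cells stably expressing human unedited (INI) 5-HT2C receptor, serum-starved 3 h, then loaded 60 min at 37 °C with Calcium 4 dye and 2.5 mM probenecid in HBSS (pH 7.4). Compound added 15 min before 5-HT (10 pM–10 μM). FLIPR read every 1 s for 360 s; peak height; Emax by 4-parameter fit, 4–6 biological replicates in triplicate, relative to 5-HT alone.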

[8] = target: T2, 5-hydroxytryptamine receptor 2C (Homo sapiens, UniProt P28335); test: Agonist activity at human 5HT2CR expressed in CHO cells assessed as increase in intracellular calcium release at 1 nM incubated for 15 mins measured at 1 secs interval for 120 secs by calcium 4 dye based FLIPR assay relative to 5-HT; format: cell-based; conditions: 0.001 µM
T2 sequence (P28335 whole entry): T1 sequence (whole entry)
Method in brief: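 h5-HT2CR (unedited INI isoform) stably expressed in CHO cells; cells plated ~24 h, serum-free medium 3 h, then Calcium 4 dye with 2.5 mM probenecid in Ca/Mg-free HBSS pH 7.4 for 60 min at 37°C plus 15 min at room temperature. Compound given alone, read for 15 min before 5-HT. Peak fluorescence is expressed relative to the 5-HT Emax. 4-6 biological replicates, each in triplicate.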

[9] = target: 5-HT2A receptor (Homo sapiens, UniProt P28223); test: Positive allosteric modulation of human 5HT2AR expressed in CHO cells assessed as increase in 5-HT induced intracellular calcium release at 1 nM preincubated for 15 mins followed by 5-HT addition and measured at 1 secs interval for 360 secs by calcium 4 dye based FLIPR assay relative to 5-HT; format: cell-based; conditions: CHO cells expressing human 5HT2AR
Method in brief: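 CHO cells stably expressing human 5-HT2AR, serum-starved 3 h, then loaded with Calcium 4 dye plus 2.5 mM probenecid in HBSS (no Ca/Mg, pH 7.4) for 60 min at 37°C and 15 min at room temperature. Test compound added 15 min before 5-HT (10 pM-10 μM). FLIPR fluorescence read every 1 s for 360 s after 5-HT. Emax from 4-parameter fit, normalized to 5-HT maximum.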

5-HT2A receptor, sequence (P28223 whole entry): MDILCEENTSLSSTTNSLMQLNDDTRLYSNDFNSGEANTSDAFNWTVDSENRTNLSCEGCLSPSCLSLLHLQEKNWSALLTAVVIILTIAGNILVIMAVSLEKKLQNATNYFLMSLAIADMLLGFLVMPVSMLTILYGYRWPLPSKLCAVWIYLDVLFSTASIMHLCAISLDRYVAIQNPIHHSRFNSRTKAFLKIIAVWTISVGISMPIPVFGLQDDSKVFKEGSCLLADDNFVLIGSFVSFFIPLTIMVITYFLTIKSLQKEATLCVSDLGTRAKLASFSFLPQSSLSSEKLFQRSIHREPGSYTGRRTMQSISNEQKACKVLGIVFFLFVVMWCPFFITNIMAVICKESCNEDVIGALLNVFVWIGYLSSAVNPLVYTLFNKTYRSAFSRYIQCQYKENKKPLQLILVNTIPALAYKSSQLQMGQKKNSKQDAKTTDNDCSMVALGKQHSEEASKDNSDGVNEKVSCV

Row | SMILES | Emax [7] | Activity [8] | other results
1 | c1cc2c3c(c1)[C@H]1CCC[C@H]1N3CCNC2 |  |  | Activity [1]: 46%; ED50 [2]: 0.51 mg/kg; Activity [3]: 100%; Activity [4]: 92%; Activity [5]: Active; Activity [6]: 54%
2 | O=C(NC[C@H](O)CO)[C@@H]1C[C@H](CCc2ccccc2)CCN1 | 108% | Not Active | 
3 | O=C(NC[C@H](O)CO)[C@@H]1C[C@H](CCC2CCCCC2)CCN1 | 110% | Not Active | 
4 | Cc1ccc(CC[C@H]2CCN[C@@H](C(=O)N[C@H](CO)[C@H](O)c3ccccc3)C2)cc1 | 98.9% | Not Active | 
5 | O=C(N[C@H](CO)[C@H](O)c1ccccc1)[C@@H]1C[C@H](c2ccccc2)CCN1 | 103% | Not Active | 
6 | CC(C)(C)c1ccc(CC[C@H]2CCN[C@@H](C(=O)N[C@H](CO)[C@H](O)c3ccccc3)C2)cc1 | 107% | Not Active | 
7 | O=C(N[C@H](CO)[C@H](O)c1ccccc1)[C@@H]1C[C@H](CCc2ccccc2)CCN1 | 110% | Not Active | Emax at 0.1 h, 0.001 µM [9]: 104%
8 | O=C(N[C@H](CO)[C@H](O)c1ccccc1)[C@H]1C[C@@H](c2ccccc2)CCN1 | 118% | Not Active | Emax at 0.1 h, 0.001 µM [9]: 103%
9 | CC(C)(C)c1ccc(CC[C@@H]2CCN[C@H](C(=O)N[C@H](CO)[C@H](O)c3ccccc3)C2)cc1 | 115% | Not Active | 
10 | O=C(N[C@H](CO)[C@H](O)c1ccccc1)[C@H]1C[C@@H](CCc2ccccc2)CCN1 | 109% | Not Active | 
11 | Cc1ccc(CC[C@@H]2CCN[C@H](C(=O)N[C@H](CO)[C@H](O)c3ccccc3)C2)cc1 | 99.3% | Not Active | 
12 | O=C(NC[C@H](O)CO)[C@@H]1C[C@H](C2CCCCC2)CCN1 (mixture of isomers) | 118% | Not Active | Emax at 0.1 h, 0.001 µM [9]: 97.8%
13 | O=C(NCCCN1CCOCC1)[C@@H]1C[C@H](CCc2ccccc2)CCN1 (racemic) | 118% | Not Active | Emax at 0.1 h, 0.001 µM [9]: 97.9%
14 | O=C(NCCN1CCOCC1)[C@@H]1C[C@H](CCc2ccccc2)CCN1 (racemic) | 94.2% | Not Active | 
15 | O=C(NCCN1CCOCC1)[C@@H]1C[C@H](c2ccccc2)CCN1 (racemic) | 114% | Not Active | 
16 | O=C(NC(CO)CO)[C@@H]1C[C@H](c2ccccc2)CCN1 (racemic) | 119% | Not Active | Emax at 0.1 h, 0.001 µM [9]: 99.3%
17 | O=C(NCCN1CCOCC1)[C@@H]1C[C@H](C2CCCCC2)CCN1 (racemic) | 121% | Not Active | 
18 | O=C(NCCN1CCOCC1)[C@@H]1C[C@H](CCC2CCCCC2)CCN1 (racemic) | 110% | Not Active | 
19 | O=C(NCCCN1CCOCC1)[C@@H]1C[C@H](CCC2CCCCC2)CCN1 (racemic) | 118% | Not Active | Emax at 0.1 h, 0.001 µM [9]: 97.2%
20 | O=C(NC(CO)CO)[C@@H]1C[C@H](C2CCCCC2)CCN1 (racemic) | 119% | Not Active | 
21 | CCCCCCCCCCC[C@@H]1CCN[C@H](C(=O)NCC(O)CO)C1 (relative stereo) |  | Not Active | 
22 | O=C(NC(CO)CO)[C@@H]1C[C@H](CCc2ccccc2)CCN1 (relative stereo) | 101% | Not Active | 
23 | O=C(NC(CO)CO)[C@@H]1C[C@H](CCC2CCCCC2)CCN1 (relative stereo) | 106% | Not Active | 
